{"data": "Assay results collected from several papers"}
{"SMILES": "Nc1ncn([C@H]2C[C@H](O)[C@@H](CO)O2)c(=O)n1", "test system": "female C57BL/6 mouse, plasma", "conditions": "intravenous, 0.4 mg/kg", "quantity": "Tmax", "value": "4.98 min"}
{"SMILES": "CN1CC[C@@H](c2c(O)cc(O)c3c(=O)cc(-c4ccc(C(F)(F)F)cc4Cl)oc23)[C@@H]1CO", "test system": "human, plasma", "conditions": "oral, 50 mg, patients", "quantity": "Cmax", "value": "86.3 ng/mL"}
{"SMILES": "CCOC(=O)c1cc(Cl)cc(NC(=O)c2sc(Cl)cc2S(=O)(=O)N(C)c2ccc(OCC)c(OC)c2)c1", "test system": "male C57BL/6 mouse, brain", "conditions": "intraperitoneal, 10 mg/kg", "quantity": "Tmax", "value": "15 min"}
{"SMILES": "CNC(=O)n1ccc2cc(Oc3ccnc(NC(=O)c4ccc(C5CCN(CCO)CC5)cc4)c3)c(OCCOC)cc21", "test system": "human, plasma", "conditions": "oral, 35 mg, healthy volunteers", "quantity": "Cmax", "value": "7.28 ng/mL"}
{"SMILES": "Cl.[2H]C([2H])([2H])CC(=O)c1cnc(NC(=O)C2CC2)cc1Nc1cccc(-c2ncn(C([2H])([2H])[2H])n2)c1OC", "test system": "human, plasma", "conditions": "oral, 10 mg, multiple doses, once daily, fasted", "quantity": "Cmax", "value": "99.5 ng/mL"}
{"SMILES": "Cc1c(C(=O)O)ccc2c3n(nc12)[C@@H]1[C@H](C3)N(CC2CC2)[C@@]2(C(=O)Nc3cc(Cl)ccc32)[C@H]1c1cccc(Cl)c1F", "test system": "female minipig, plasma", "conditions": "intravenous", "quantity": "Vd", "value": "0.94 L/kg"}
{"SMILES": "Cn1cc(Nc2nc(N)nc(-c3cccc(-n4ccc5cc(C6CC6)cc(F)c5c4=O)c3CO)n2)cn1", "test system": "human, plasma", "conditions": "oral, 25 mg, single dose, fasted, suspension", "quantity": "Cmax", "value": "219 ng/mL"}
{"SMILES": "Cc1c(N(C)C)ccc2cc(C(=O)NS(=O)(=O)c3ccccc3-c3ccccc3)oc12", "test system": "Caco-2", "conditions": "2 µM, 2 h, pH 7.2", "quantity": "efflux ratio", "value": 0.7}
{"SMILES": "C[C@H]1O[C@@H](O[C@H]2[C@@H](O)C[C@H](O[C@H]3[C@@H](O)C[C@H](O[C@H]4CC[C@@]5(C)[C@H](CC[C@@H]6[C@@H]5C[C@@H](O)[C@]5(C)[C@@H](C7=CC(=O)OC7)CC[C@]65O)C4)O[C@@H]3C)O[C@@H]2C)C[C@H](O)[C@@H]1O", "test system": "Caco-2", "conditions": "5 µM, 2 h", "quantity": "efflux ratio", "value": 50.7}
{"SMILES": "COc1ccc([C@@H](O)c2cc(-c3ncnc4cc(N5CCOCC5)ccc34)c(F)cc2Cl)nn1", "test system": "human, plasma", "conditions": "oral, 250 mg, single dose, patients", "quantity": "Cmax", "value": "2380 ng/mL"}
{"SMILES": "N#C[C@@]12C[C@@H]1[C@@H](n1cnc3c(N[C@@H](C4CCC4)C4CC4)nc(I)nc31)[C@H](O)[C@@H]2O", "test system": "Caco-2", "quantity": "efflux ratio", "value": 2.76}
{"SMILES": "CC(=O)N[C@H]1CC[C@H](NC(=O)CN2CCN(c3nncc(-c4ccc(C)cc4)n3)CC2)CC1", "test system": "male human, plasma", "conditions": "oral, 100 mg, single dose, fasted", "quantity": "Cmax", "value": "1070 ng/mL"}
